The nature of data set [1]: AUC (0 to t) in female Sprague-Dawley rat at 5 mg/kg, po measured for 36 hrs by LC-MS/MS analysis. Details: dose 5 mg/kg, time 36 hrs. The settings on record: in vivo. The format is ADME, organism-based. Summed up: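 Sprague-Dawley rats (200–220 g), three per sex per route, were dosed at 0.5 mg/kg IV or 5 mg/kg PO in DMSO/Tween-80/water (1:5:94). Heparinized blood was drawn from 5 min to 36 h after IV dosing and from 1 h to 36 h after oral dosing. Plasma was deproteinized with methanol (2% HCl) plus carbamazepine internal standard, measured by LC-MS/MS, and reported as mean ± SD.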

Data set [2] is described as follows: Cmax in male Sprague-Dawley rat at 0.5 mg/kg, iv measured for 36 hrs by LC-MS/MS analysis. The format is ADME, organism-based. Further details: route intravenous, dose 0.5 mg/kg, time 36 hrs. The settings on record: in vivo.
Data set [3] can be described thus: Cmax in female Sprague-Dawley rat at 0.5 mg/kg, iv measured for 36 hrs by LC-MS/MS analysis. Format: ADME, organism-based. Details: route intravenous, time 36 hrs, dose 0.5 mg/kg. The settings on record: in vivo.
A short description of data set [4]: MRT(0 to t) in male Sprague-Dawley rat at 0.5 mg/kg, iv measured for 36 hrs by LC-MS/MS analysis. Format: ADME, organism-based. The settings on record: in vivo.
Data set [5] in a line: Clearance in female Sprague-Dawley rat at 0.5 mg/kg, iv measured for 36 hrs by LC-MS/MS analysis. The format is ADME, organism-based. The settings on record: in vivo.
A short description of data set [6]: Volume of distribution at steady state in female Sprague-Dawley rat at 0.5 mg/kg, iv measured for 36 hrs by LC-MS/MS analysis. Format: ADME, organism-based. Particulars: in vivo. Summed up: (§1)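 Sprague-Dawley rats (200–220 g), three males and three females per route group. Dosed 5 mg/kg orally or 0.5 mg/kg IV as a solution in DMSO/T-80/H2O (1:5:94 by volume). Heparinized blood was drawn from 5 min to 36 h after IV and 1–36 h after oral dosing. Plasma was protein-precipitated with methanol (2% HCl) plus carbamazepine internal standard and assayed by LC-MS/MS. Parameters were taken from concentration-time data; n = 3 per sex, mean ± SD.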

Data set [7] is described as follows: Oral bioavailability in male Sprague-Dawley rat at 5 mg/kg measured for 36 hrs by LC-MS/MS analysis. Format: ADME, organism-based. The settings on record: in vivo. Summed up:
as §1

For data set [8], the system named is MEF. Description: Induction of apoptosis in wild type mouse MEF cells assessed as PARP cleavage at 0.5 uM measured after 6 hrs by western blot assay. Format: functional, cell-based. Summed up:
(§2)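 Wild-type, Nur77−/− or Bcl-2−/− mouse embryonic fibroblasts grown in DMEM with 10% FBS and treated with 0.5 µM for 6 h. PARP cleavage detected by western blot, primary antibodies at 1:1000, ECL.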
For orientation: In western blotting, separated proteins are transferred to a membrane and probed.

In data set [9] the test system is MEF. Description: Induction of apoptosis in mouse MEF cells deficient in Bcl2 assessed as PARP cleavage at 0.5 uM measured after 6 hrs by Western blot assay. Format: functional, cell-based. Summed up:
as §2

Data set [10] has as its target Nuclear receptor subfamily 4immunitygroup A member 1 (Homo sapiens, UniProt P22736). Description: Modulation of GFP-Nur77 (unknown origin) transfected in human HEK293T cells co-transfected with Flag-tagged Bcl2 assessed as interaction of Nur77 with Bcl2 in mitochondria at 0.5 uM measured after 2 hrs by confocal microscopy. The settings on record: filed as modulator. Summed up: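 HEK293T cells were lipofectamine-cotransfected with Flag-Bcl-2 and GFP-Nur77 or GFP-Nur77-LBD, then given 0.5 μM compound for 2 h. Cells were fixed in 4% paraformaldehyde, permeabilised with 0.1% Triton X-100, blocked in 1% BSA and stained with anti-Flag plus DAPI. Mitochondrial colocalisation with Bcl-2 was read by confocal microscopy.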

The nature of data set [11]: Cmax in male/female Sprague-Dawley rat at 0.5 mg/kg, iv measured for 36 hrs by LC-MS/MS analysis. The format is ADME, organism-based. Details: route intravenous, dose 0.5 mg/kg, time 36 hrs. The settings on record: both, in vivo.
The nature of data set [12]: Tmax in male/female Sprague-Dawley rat at 5 mg/kg, po measured for 36 hrs by LC-MS/MS analysis. Format: ADME, organism-based. The settings on record: both, in vivo. Summed up: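 Sprague-Dawley rats (200–220 g), four per route group (2 male, 2 female), given 0.5 mg/kg IV or 5 mg/kg orally in DMSO/T-80/H2O (1:5:94). Heparinized blood was sampled at 5 min–36 h after IV and at 0.5, 1, 3, 4, 6, 8, 10, 12, 24 and 36 h after oral dosing. Plasma was methanol (2% HCl)-precipitated with carbamazepine internal standard and quantified by LC-MS/MS. Parameters reported as mean ± SD.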

A short description of data set [13]: Selectivity index, ratio of IC50 for human NCM460 cells to IC50 for human HCT-116 cells. Format: toxicity. The settings on record: NCM460 cells versus HCT-116 cells, read-out: Ratio IC50.

Activity calls are given as the source filed them. No cut-off for these calls is given here.

Chain of Nuclear receptor subfamily 4immunitygroup A member 1 (P22736 whole entry, the tested form may be a part): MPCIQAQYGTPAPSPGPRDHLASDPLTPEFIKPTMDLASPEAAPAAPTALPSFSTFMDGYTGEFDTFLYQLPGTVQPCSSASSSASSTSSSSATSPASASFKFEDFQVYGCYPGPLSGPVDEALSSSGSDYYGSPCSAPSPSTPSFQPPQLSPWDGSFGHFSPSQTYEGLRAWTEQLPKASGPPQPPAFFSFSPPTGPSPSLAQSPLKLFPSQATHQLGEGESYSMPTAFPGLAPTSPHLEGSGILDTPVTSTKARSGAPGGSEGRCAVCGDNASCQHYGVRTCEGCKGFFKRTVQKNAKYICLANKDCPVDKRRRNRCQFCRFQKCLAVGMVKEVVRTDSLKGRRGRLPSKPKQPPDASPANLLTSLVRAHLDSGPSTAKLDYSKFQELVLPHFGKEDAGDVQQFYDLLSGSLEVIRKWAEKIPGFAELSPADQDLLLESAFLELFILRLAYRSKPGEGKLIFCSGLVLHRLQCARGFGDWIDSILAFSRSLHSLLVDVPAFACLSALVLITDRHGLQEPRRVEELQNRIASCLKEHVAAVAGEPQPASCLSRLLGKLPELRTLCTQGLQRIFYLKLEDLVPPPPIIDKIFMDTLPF

What is called AUC(0-t) is the area under the concentration-time curve up to a stated or last time point. Read a low AUC(0-t) as less exposure. As a reminder, the Cmax is the maximum level reached in the sampled fluid or tissue. As usually defined, the MRT last is a mean duration of stay, worked out from the concentration-time curve. By Vdss is commonly meant a proportionality between amount in the body and measured concentration, not a real space. The bioavailability is the share of a dose that reaches the circulation, judged against a reference dose that is usually intravenous. High values mean much systemic uptake, low ones little systemic uptake. Consider `CS(=O)(=O)[O-].FC(F)(F)c1ccc([C+](c2c[nH]c3ccccc23)c2c[nH]c3ccccc23)cc1`, for which the AUC(0-t) at 36 h in [1] turned out to be 3950 ng·h/mL. In addition, the Cmax in data set [2] came to 880 ng/mL; in data set [3] it was 1640 ng/mL. In data set [4], this compound displayed an MRT last at 36 h of 4.31 h. The same compound returned a CL in [5] of 4.67 mL/min/kg. Further, the Vdss in [6] was found to be 2.38 L/kg. Further, the bioavailability in data set [7] came to 20.1%.

In general, Tmax refers to the time at which the peak concentration occurs. On to `CS(=O)(=O)[O-].Cn1cc([C+](c2ccc(C(F)(F)F)cc2)c2c[nH]c3ccccc23)c2ccccc21`, for which the outcome in data set [8] and in data set [10] was Active. In addition, in data set [9], the outcome was inactive. The compound further had a Cmax in data set [11] of 561 ng/mL. For the same compound, the Tmax in data set [12] was 3 h. Moreover, in data set [13], the selectivity ratio stood at 50.

The record behind these values is ChEMBL document CHEMBL4819003, “Optimization of novel oxidative DIMs as Nur77 modulators of the Nur77-Bcl-2 apoptotic pathway” (Eur J Med Chem, 2021).
